Assay results pooled from the literature.
Target: Dual specificity testis-specific protein kinase 1 (TESK1, Homo sapiens, UniProt Q15569)

SMILES	test	conditions	remaining binding [%]
C[C@H](NC(=O)c1cnc2n1[C@](C)(Cc1ccc(C#N)cc1)C(=O)N2c1cc(Cl)c(F)c(Cl)c1)C(=O)NC1(c2ccccn2)CC1	cell-free assay, competition with immobilised ligand	1 µM	100
O=C(c1ccc(Nc2ncc(Cl)c(-c3ccc(Cl)s3)n2)cc1)N1CCC(N2CCCC2)CC1	binding, competition with immobilised ligand	1 µM	99
CN(C)c1ncc(F)c(-c2cnn3ncccc23)n1	binding	1 µM	100
Cc1cc(NC(=O)c2cccc(S(F)(F)(F)(F)F)c2)cc(-n2ccn3nc(-c4cccnc4)cc23)c1	cell-free assay, competition with immobilised ligand	1 µM	91.7
N[C@H]1CCN(c2nccc(-c3cnn4ncccc34)n2)C1	binding	1 µM	86
Cc1c[nH]c2nccc(Oc3c(F)cc(Nc4cc(Cl)nc(N)n4)cc3F)c12	cell-free assay, competition with immobilised ligand	0.1 µM	100
C[C@@H]1CCN(c2nccc(-c3cnn4ncccc34)n2)C1	binding	1 µM	91
O=C(NCC1CCOCC1)c1n[nH]cc1NC(=O)c1c(F)cccc1F	binding, competition with immobilised ligand	1 µM	100
O=C(NCCCN1CCOCC1)c1ccc(Nc2nccc(-c3cc4ccccc4s3)n2)cc1	binding, competition with immobilised ligand	1 µM	77
c1cnn2ncc(-c3ccnc(N4CCC45COC5)n3)c2c1	binding	1 µM	99
NS(=O)(=O)c1cc(NC(=O)Cc2ccccc2)ccc1Oc1cccc(Cl)c1	cell-free assay, competition with immobilised ligand	1 µM	100
Nc1ncc2c(n1)-c1c([nH]c3ccc(C#CC4CC4)cc13)CCCC2	binding, competition with immobilised ligand	1 µM	100
COc1cnc(Nc2cccc(S(N)(=O)=O)c2)nc1N1CCN(c2ccccc2)CC1	binding, competition with immobilised ligand	1 µM	100
CCCOc1ccc([C@H]2[C@H](C(=O)O)[C@@H](c3ccc4c(c3)OCO4)CN2CC(=O)Nc2c(CC)cccc2CC)cc1	cell-free assay, competition with immobilised ligand	1 µM	89
CN(C)c1nccc(-c2cnn3ncccc23)n1	binding	1 µM	100
C[C@@H](c1ccc(-n2cnc3c(N)ncnc32)cc1)N1CCc2nn(C)c(Cc3ccccc3)c2C1=O	binding, competition with immobilised ligand	0.1 µM	87
COc1cnc(Nc2cccc(S(N)(=O)=O)c2)nc1N1CCN(c2ccccc2)C(=O)C1	binding, competition with immobilised ligand	1 µM	96
F[C@@H]1CCN(c2nccc(-c3cnn4ncccc34)n2)C1	binding	1 µM	67
O=C(NCCCN1CCOCC1)c1ccc(Nc2ncc(Cl)c(-c3ccc(Cl)s3)n2)cc1	binding, competition with immobilised ligand	1 µM	100
CO[C@H]1CC[C@H](CNc2ccc(S(=O)(=O)NC(=O)c3ccc(N4CCN(CC5=C(c6ccc(Cl)cc6)CC(C)(C)CC5)CC4)cc3Oc3cnc4[nH]ccc4c3)cc2[N+](=O)[O-])CC1	cell-free assay, competition with immobilised ligand	1 µM	100
